ChEMBL document CHEMBL1145694, “In vitro evaluation of antifungal properties of 8.O.4'-neolignans” (1997)
Values after ≈ are worked out from the molar mass of the structure shown. Active and inactive are the calls of the source. The rule behind the calls is not given here.

Tests used:
Candida albicans = test: Antifungal activity against Candida albicans ATCC 10231 up to 250 ug/mL by agar dilution method; format: functional, organism-based
Method in brief: (§1)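 Agar dilution in Saboureaud-chloramphenicol agar wells. Test agents from DMSO stocks were serially diluted twofold to final 0.10–250 µg/mL, with DMSO ≤2% final. Each well got 5 µL of yeast cell or spore suspension (spores at 10⁶ CFU/mL). Ketoconazole and amphotericin B served as positive controls, with a drug-free blank. Plates were held at 30 °C for 24, 48 or 72 h, set by control growth. MIC = lowest concentration with no visible growth.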

Saccharomyces cerevisiae = test: Antifungal activity against Saccharomyces cerevisiae ATCC 9763 up to 250 ug/mL by agar dilution method; format: functional, organism-based; method in brief: as §1
Cryptococcus neoformans = test: Antifungal activity against Cryptococcus neoformans ATCC 32264 up to 250 ug/mL by agar dilution method; format: functional, organism-based; method in brief: as §1
Aspergillus niger = test: Antifungal activity against Aspergillus niger ATCC 9029 up to 250 ug/mL by agar dilution method; format: functional, organism-based; method in brief: as §1
Aspergillus fumigatus = test: Antifungal activity against Aspergillus fumigatus ATCC 26934 up to 250 ug/mL by agar dilution method; format: functional, organism-based; method in brief: as §1
Aspergillus flavus = test: Antifungal activity against Aspergillus flavus ATCC 9170 up to 250 ug/mL by agar dilution method; format: functional, organism-based; method in brief: as §1
Microsporum canis = test: Antifungal activity against Microsporum canis C112 after 15 days by agar dilution method; format: functional; settings: 360 h
Method in brief: (§2)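 Dermatophytes were kept on Saboureaud dextrose agar slopes and subcultured every 15 days. Spore suspensions were set to 10⁶ CFU/mL, and 5 µL went into Saboureaud-chloramphenicol agar wells. Wells held twofold dilutions from DMSO stocks, final 0.10–250 µg/mL, DMSO ≤2%. Ketoconazole and amphotericin B were positive controls, with a drug-free blank. Incubation was at 30 °C for up to 15 days. MIC = lowest concentration with no visible growth.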

Nannizzia gypsea = test: Antifungal activity against Microsporum gypseum C115 after 15 days by agar dilution method; format: functional; settings: 360 h; method in brief: as §2
[1] = test system: Trichophyton mentagrophytes; test: Antifungal activity against Trichophyton mentagrophytes ATCC 9972 after 15 days by agar dilution method; format: functional; settings: ATCC 9972, 360 h; method in brief: as §2
Trichophyton rubrum = test: Antifungal activity against Trichophyton rubrum C113 after 15 days by agar dilution method; format: functional; settings: 360 h; method in brief: as §2
Epidermophyton floccosum = test: Antifungal activity against Epidermophyton floccosum C114 after 15 days by agar dilution method; format: functional; settings: 360 h; method in brief: as §2

MIC (Microsporum canis)	MIC (Nannizzia gypsea)	MIC [1]	MIC (Trichophyton rubrum)	MIC (Epidermophyton floccosum)	SMILES	Activity (Candida albicans)	Activity (Saccharomyces cerevisiae)	Activity (Cryptococcus neoformans)	Activity (Aspergillus niger)	Activity (Aspergillus fumigatus)	Activity (Aspergillus flavus)
20 µg/mL (≈ 55.8 µM)	60 µg/mL (≈ 167 µM)	40 µg/mL (≈ 112 µM)	20 µg/mL (≈ 55.8 µM)	25 µg/mL (≈ 69.7 µM)	C=CCc1ccc(O[C@@H](C)[C@@H](O)c2ccc(OC)c(OC)c2)c(OC)c1 (racemic)	inactive	inactive	inactive	inactive	inactive	inactive
> 250 µg/mL	> 250 µg/mL	> 250 µg/mL	> 250 µg/mL	> 250 µg/mL	C/C=C/c1ccc(OC(C)C(=O)c2cc(OC)c(OC)c(OC)c2)c(OC)c1 (racemic)	inactive	inactive	inactive	inactive	inactive	inactive
50 µg/mL (≈ 139 µM)	> 250 µg/mL	> 250 µg/mL	> 250 µg/mL	100 µg/mL (≈ 279 µM)	C/C=C/c1ccc(O[C@@H](C)[C@@H](O)c2ccc(OC)c(OC)c2)c(OC)c1 (racemic) [VIROLIN]	inactive	inactive	inactive	inactive	inactive	inactive
> 250 µg/mL	250 µg/mL (≈ 675 µM)	> 250 µg/mL	> 250 µg/mL	> 250 µg/mL	C=CCc1cc(OC)c(OC(C)C(=O)c2ccc3c(c2)OCO3)c(OC)c1 (racemic)	inactive	inactive	inactive	inactive	inactive	inactive
80 µg/mL (≈ 215 µM)	40 µg/mL (≈ 107 µM)	200 µg/mL (≈ 537 µM)	20 µg/mL (≈ 53.7 µM)	15 µg/mL (≈ 40.3 µM)	C=CCc1cc(OC)c(O[C@@H](C)[C@@H](O)c2ccc3c(c2)OCO3)c(OC)c1 (racemic)	inactive	inactive	inactive	inactive	inactive	inactive
60 µg/mL (≈ 143 µM)	80 µg/mL (≈ 191 µM)	50 µg/mL (≈ 119 µM)	25 µg/mL (≈ 59.7 µM)	60 µg/mL (≈ 143 µM)	C=CCc1cc(OC)c(O[C@@H](C)[C@@H](O)c2cc(OC)c(OC)c(OC)c2)c(OC)c1 (racemic)	inactive	inactive	inactive	inactive	inactive	inactive
250 µg/mL (≈ 600 µM)	> 250 µg/mL	> 250 µg/mL	> 250 µg/mL	> 250 µg/mL	C=CCc1cc(OC)c(OC(C)C(=O)c2cc(OC)c(OC)c(OC)c2)c(OC)c1 (racemic)	inactive	inactive	inactive	inactive	inactive	inactive
250 µg/mL (≈ 647 µM)	> 250 µg/mL	> 250 µg/mL	> 250 µg/mL	> 250 µg/mL	C=CCc1cc(OC)c(OC(C)C(=O)c2ccc(OC)c(OC)c2)c(OC)c1 (racemic)	inactive	inactive	inactive	inactive	inactive	inactive
20 µg/mL (≈ 53.7 µM)	50 µg/mL (≈ 134 µM)	100 µg/mL (≈ 269 µM)	> 250 µg/mL	5 µg/mL (≈ 13.4 µM)	C=CCc1cc(OC)c(O[C@H](C)[C@@H](O)c2ccc3c(c2)OCO3)c(OC)c1 (racemic)	inactive	inactive	inactive	inactive	inactive	inactive
250 µg/mL (≈ 697 µM)	> 250 µg/mL	> 250 µg/mL	250 µg/mL (≈ 697 µM)	15 µg/mL (≈ 41.8 µM)	C=CCc1ccc(O[C@H](C)[C@@H](O)c2ccc(OC)c(OC)c2)c(OC)c1 (racemic)	inactive	inactive	inactive	inactive	inactive	inactive
60 µg/mL (≈ 154 µM)	60 µg/mL (≈ 154 µM)	80 µg/mL (≈ 206 µM)	50 µg/mL (≈ 129 µM)	25 µg/mL (≈ 64.4 µM)	C/C=C/c1ccc(O[C@H](C)[C@@H](O)c2cc(OC)c(OC)c(OC)c2)c(OC)c1 (racemic)	inactive	inactive	inactive	inactive	inactive	inactive
40 µg/mL (≈ 103 µM)	150 µg/mL (≈ 386 µM)	150 µg/mL (≈ 386 µM)	40 µg/mL (≈ 103 µM)	60 µg/mL (≈ 154 µM)	C=CCc1cc(OC)c(O[C@@H](C)[C@@H](O)c2ccc(OC)c(OC)c2)c(OC)c1 (racemic)	inactive	inactive	inactive	inactive	inactive	inactive
–	–	–	–	0.3 µg/mL (≈ 0.325 µM)	C[C@@H]1[C@H](O)[C@@H](C)/C=C/C=C/C=C/C=C/C=C/C=C/C=C/[C@H](O[C@@H]2O[C@H](C)[C@@H](O)[C@H](N)[C@@H]2O)C[C@@H]2O[C@](O)(C[C@@H](O)C[C@@H](O)[C@H](O)CC[C@@H](O)C[C@@H](O)CC(=O)O[C@H]1C)C[C@H](O)[C@H]2C(=O)O [AMPHOTERICIN B]	–	–	–	–	–	–
50 µg/mL (≈ 139 µM)	50 µg/mL (≈ 139 µM)	150 µg/mL (≈ 418 µM)	20 µg/mL (≈ 55.8 µM)	70 µg/mL (≈ 195 µM)	C/C=C/c1ccc(O[C@H](C)[C@@H](O)c2ccc(OC)c(OC)c2)c(OC)c1 (racemic)	inactive	inactive	inactive	inactive	inactive	inactive
150 µg/mL (≈ 386 µM)	50 µg/mL (≈ 129 µM)	150 µg/mL (≈ 386 µM)	80 µg/mL (≈ 206 µM)	40 µg/mL (≈ 103 µM)	C=CCc1cc(OC)c(O[C@H](C)[C@@H](O)c2ccc(OC)c(OC)c2)c(OC)c1 (racemic)	inactive	inactive	inactive	inactive	inactive	inactive
50 µg/mL (≈ 119 µM)	150 µg/mL (≈ 358 µM)	50 µg/mL (≈ 119 µM)	25 µg/mL (≈ 59.7 µM)	50 µg/mL (≈ 119 µM)	C=CCc1cc(OC)c(O[C@H](C)[C@@H](O)c2cc(OC)c(OC)c(OC)c2)c(OC)c1 (racemic) [RHAPHIDECURSINOL B]	inactive	inactive	inactive	inactive	inactive	inactive
250 µg/mL (≈ 701 µM)	250 µg/mL (≈ 701 µM)	> 250 µg/mL	250 µg/mL (≈ 701 µM)	250 µg/mL (≈ 701 µM)	C=CCc1ccc(OC(C)C(=O)c2ccc(OC)c(OC)c2)c(OC)c1 (racemic)	inactive	inactive	inactive	inactive	inactive	inactive
> 250 µg/mL	250 µg/mL (≈ 701 µM)	> 250 µg/mL	> 250 µg/mL	> 250 µg/mL	C/C=C/c1ccc(OC(C)C(=O)c2ccc(OC)c(OC)c2)c(OC)c1 (racemic)	inactive	inactive	inactive	inactive	inactive	inactive
> 250 µg/mL	> 250 µg/mL	> 250 µg/mL	125 µg/mL (≈ 322 µM)	50 µg/mL (≈ 129 µM)	C/C=C/c1ccc(O[C@@H](C)[C@@H](O)c2cc(OC)c(OC)c(OC)c2)c(OC)c1 (racemic)	inactive	inactive	inactive	inactive	inactive	inactive

SMILES	MIC (Microsporum canis)	MIC (Nannizzia gypsea)	MIC [1]	MIC (Trichophyton rubrum)	MIC (Epidermophyton floccosum)	Activity (Candida albicans)	Activity (Saccharomyces cerevisiae)	Activity (Cryptococcus neoformans)	Activity (Aspergillus niger)	Activity (Aspergillus fumigatus)	Activity (Aspergillus flavus)
CC(=O)N1CCN(c2ccc(OCC3COC(Cn4ccnc4)(c4ccc(Cl)cc4Cl)O3)cc2)CC1 (stereo not given) [KETOCONAZOLE]	–	–	–	–	15 µg/mL (≈ 28.2 µM)	–	–	–	–	–	–
